Assay outcomes as filed in PubChem BioAssay.
A selection: hits, their analogues and other compounds. The true share with any hit is near 3.5%.
Env fusion inh: HIV envelope-mediated fusion inhibition. AID 651610. actives 1.1% (n = 360,000). inhibition, % at 12.3 µM. HeLa-JRFL Env/CEM21 cell fusion, luciferase;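 active = mean replicate inhibition score of at least 50 and every replicate individually at or above 50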;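 note: 0% = plate neutral controls and 100% = maraviroc near 300 nM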
DENV2 CPE rescue: protects cells from dengue virus 2 cytopathic effect | CPE inhibition, % at 9.99 µM | actives 1.7% (n = 350,000) | AID 651640 | DENV2-infected cells, cytopathic effect rescue, plate reader; in the data active = CPE inhibition above about 20%, passing the limit was not always enough; tested in BHK-21 cells;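 note: 0% = median of neutral control wells and 100% = median of positive control wells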
PglD DTNB: inhibitors of Campylobacter jejuni PglD acetyltransferase | actives 0.098% (n = 360,000) | purified PglD enzyme, DTNB colorimetric CoA detection | AID 602405 | inhibition, % at 12.5 µM; in the data active = inhibition above about 16%, passing the limit was not always enough
PGC1a acetyl inh: lowers PGC1a acetylation signal in U2OS cells; AID 651687; AlphaScreen anti-acetyl-lysine; with virally co-expressed GCN5 acetyltransferase; actives 0.17% (n = 350,000); inhibition, % at 15.6 µM;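 active = every replicate shows inhibition of at least 40%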;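 note: 0% = neutral control wells and 100% = positive control wells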
rRNA inh HTS: inhibitors of bacterial rRNA selective over humanized ribosomes | E. coli WT GFP vs humanized-ribosome RFP mutants, fluorescence, 24 h; stronger effect = lower value; DMSO median 0, no signal -100 | GFP signal change (wild-type ribosome), % (no concentration beside the values) | actives 1.6% (n = 350,000);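 active = significant combined selectivity score with lowered wild-type GFP, culture density cut under 30%, mutant RFP and density less affected; inactive = any of these conditions unmet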
FN deposit inh: fibronectin deposition inhibition | actives 0.086% (n = 350,000) | AID 743247 | AH1F fibroblasts, Alexa488-fibronectin deposition fluorescence, overnight | inhibition, % at 12.6 µM;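 active = mean inhibition across replicates of 30% or more, regardless of how many single replicates reach that level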;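 note: positive control wells lacked labelled fibronectin entirely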
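Test system: AH1F fibroblast monolayer depositing Alexa488-labelled fibronectin into matrix. Input: 10000 cells per well. Technique: fluorescence, ex 485 nm, em 525 nm. Buffer or medium: DMEM plus 2% serum, read in PBS. Timing: 1 h cell adhesion before compound, then overnight fibronectin incubation. Compound: single dose, pinned. Read-out basis: inhibition from reduced deposited-fibronectin fluorescence.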
The depositor's hits bear a star; x = not tested or not shown; [ ] = dose if it differs, or a comment.

SMILES	Env fusion inh	DENV2 CPE rescue	PglD DTNB	PGC1a acetyl inh	rRNA inh HTS	FN deposit inh
O=C(CN1CCOCC1)NCC[C@H]1CC[C@H](NC(=O)Cc2ccccn2)[C@H](CO)O1	-16.0[16.7 µM]	-1.4	4.9	10.2	2.3	20.7
COC(=O)c1cc(OC)c(OC)cc1NC(=O)C(C)Sc1ccc(C)cc1 (centres undefined)	x	-0.5	2.0	-8.9	-26.1*	x
CC(=O)NC[C@H]1[C@@H](c2ccc(-c3cccc(F)c3)cc2)[C@H](CO)N1C(C)=O	x	7.5	-4.3	-0.1	-0.2	x
C[C@@H]1CN([C@H](C)CO)C(=O)Cc2cc(NC(=O)C3CCCCC3)ccc2O[C@H]1CN(C)S(=O)(=O)c1cccs1	15.0[16.7 µM]	-2.3	2.6	-1.7	-1.3	x
COc1ccc(NC(=O)N(C)C[C@H]2Oc3ccc(N(C)C)cc3C(=O)N([C@@H](C)CO)C[C@@H]2C)cc1	2.9[16.7 µM]	6.5	5.3	-1.7	2.8	-4.3
CC(=O)NC[C@@H]1[C@H](c2ccc(-c3cccc(F)c3)cc2)[C@H](CO)N1C(C)=O	x	24.6*	2.0	6.6	-4.0	x
Cc1[nH]n(-c2cccc(Cl)c2)c(=O)c1C=NCC(C)C	-18.0	-5.3	x	-1.3	-20.9*	-8.7
Cc1noc(C)c1NC(=O)Nc1ccc2c(c1)C(=O)N([C@@H](C)CO)C[C@H](C)[C@H](CN(C)C(=O)Nc1ccc(C(F)(F)F)cc1)O2	x	8.2	-1.3	-7.1	-34.0	x
CCC(C)(C)NC(=O)C(OC(=O)c1ccco1)c1ccccc1OC (centres undefined)	-40.2	x	-2.9	-13.5	x	30.9*
COc1ccc(NC(=O)N(C)C[C@H]2OCc3ccccc3-c3ccccc3C(=O)N([C@H](C)CO)C[C@@H]2C)c(OC)c1	x	-2.9	3.9	-1.8	2.0	3.9
Cc1noc(C)c1S(=O)(=O)Nc1ccc2c(c1)C(=O)N([C@H](C)CO)C[C@@H](C)[C@@H](CN(C)C(=O)c1ccncc1)OCCCC[C@@H](C)O2	-4.1[16.7 µM]	-1.9	-1.5	20.0	-0.6	x
O=C(COc1ccc(F)cc1Cl)Nc1cccc(S(=O)(=O)N2CCCC2)c1	x	-3.9	x	-2.9	-37.3	3.7
CN(C)CCCNc1ccc(-c2cc(Nc3cccc(Cl)c3)ncn2)cn1	0.8	-0.2	-1.7	2.9	-19.7*	10.5
Cc1c(O)ccc(/C(Cc2ccc3ccccc3n2)=N\N)c1O	-60.6	2.1	x	-20.6	-25.3*	-1.3
O=C(NNS(=O)(=O)c1ccccc1)c1sccc1-n1cccc1	3.2	x	2.7	0.6	x	-1.0
COC(=O)C1(CC2CC(c3ccncc3)=NO2)CCN(C(=O)OC(C)(C)C)CC1 (centres undefined)	17.4	37.2*	5.0	14.2	-8.1	10.7
Cc1noc(C)c1NC(=O)Nc1cccc2c1O[C@@H](CN(C)Cc1ccc(Oc3ccccc3)cc1)[C@H](C)CN([C@H](C)CO)C2=O	-7.2[16.7 µM]	-7.5	-2.6	-5.8	-9.2	2.9
C[C@@H]1CN([C@@H](C)CO)C(=O)c2cc(C3=CCCCC3)cnc2O[C@H]1CN(C)C(=O)C1CCOCC1	-16.6[16.7 µM]	1.5	1.7	2.6	4.5	-5.1
CN(C)C(=O)C[C@@H]1C=C[C@H](NC(=O)NC2CCCCC2)[C@@H](CO)O1	-6.5[16.7 µM]	5.1	1.9	6.5	0.7	x
CCCNC(=O)N(C)C[C@@H]1Oc2cc(C3=CCCCC3)ccc2S(=O)(=O)N([C@H](C)CO)C[C@H]1C	-22.8[16.7 µM]	46.9*	-1.5	-15.1	-0.1	-8.8
CC(C)c1ccc(S(=O)(=O)N2CCC(C(=O)NCc3ccco3)CC2)cc1	56.1*	5.9	-9.2	2.7	0.3	2.9
CC(C)NC(=O)N(C)C[C@H]1OCCCC[C@H](C)Oc2ccc(NC(=O)Nc3ccc(C(F)(F)F)cc3)cc2C(=O)N([C@H](C)CO)C[C@H]1C	-21.2[16.7 µM]	-3.9	-1.8	-6.6	4.3	17.2
CCCCCc1ccc(-c2ccc(/C=C/C(N)=O)cc2)nc1	-3.5	x	-4.6	7.4	x	-8.3
COc1ccc(OC)c(CCNC(=O)c2ccc(CS(=O)Cc3ccc(Cl)cc3)o2)c1 (centres undefined)	8.3	12.8	5.4	-1.8	-28.4*	0.9
Cc1noc(C)c1NC(=O)Nc1cccc2c1O[C@@H](CN(C)Cc1ccc(C(=O)O)cc1)[C@@H](C)CN([C@@H](C)CO)C2=O	x	44.5*	-1.6	1.0	0.8	x
SMILES	Env fusion inh	DENV2 CPE rescue	PglD DTNB	PGC1a acetyl inh	rRNA inh HTS	FN deposit inh
Cc1ccc(-c2ccc3c(c2)O[C@@H](CN(C)C(=O)C2CCC2)[C@@H](C)CN([C@H](C)CO)S3(=O)=O)cc1	13.5[16.7 µM]	18.1	0.4	3.1	-5.1	x
CC(C)Oc1ccc(C(=O)NC(=S)Nc2ccc(Cl)c(C(=O)O)c2)cc1	12.0	1.4	x	-6.0	-20.6*	-3.5
CC1(c2nnc(-c3ccncc3)o2)CC(c2c(Cl)cccc2Cl)=NO1 (centres undefined)	5.5	11.5	5.1	-0.6	-22.1	0.5
CN1CCN(C(=O)C[C@H]2CC[C@H]3[C@@H](COC[C@H](O)CN3Cc3ccc4c(c3)OCO4)O2)CC1	x	56.0*	-0.1	0.9	-1.3	2.5
COc1ccc2c3c(n(C)c2c1)[C@H](CO)N(CC1CCCC1)CC31CN(C(=O)Nc2ccccc2)C1	x	5.4	x	-46.9	-4.5	8.1
CN(C)CC(=O)Nc1ccc2c(c1)[C@@H]1C[C@H](CC(=O)NCc3ccc(Cl)cc3)O[C@H](CO)[C@@H]1O2	x	2.7	-0.3	0.8	1.5	-2.6
COc1ccc(-c2nc(SCC(=O)Nc3cccc(S(N)(=O)=O)c3)n[nH]2)cc1	-45.5	3.9	-0.8	-5.1	1.9	1.5
C[C@H](CO)N1C[C@H](C)[C@H](CN(C)C(=O)Nc2ccc3c(c2)OCO3)Oc2ccc(N(C)C)cc2C1=O	5.0[16.7 µM]	2.6	1.1	-12.4	-3.6	x
C[C@H]1CN([C@@H](C)CO)S(=O)(=O)c2ccc(-c3cccc(C#N)c3)cc2O[C@H]1CN(C)Cc1cccc(F)c1	74.1*[16.7 µM]	17.2	-0.9	-23.4	0.9	0.8
COc1cccc2oc3cc(C#Cc4ccccn4)ccc3c(=O)c12	-122.4	47.7*	x	x	2.3	24.1
CCC(=O)N1[C@H](CO)[C@@H](c2ccc(-c3cccc(F)c3)cc2)[C@@H]1CN(C)C(C)=O	x	34.4*	-6.2	1.4	1.9	x
CO[C@@H]1CN(C)C(=O)c2cc(NC(=O)Nc3ccccc3F)ccc2OC[C@H](C)N(C(C)=O)C[C@H]1C	9.7[16.7 µM]	-5.3	-3.0	11.0	-0.5	3.0
Cc1ccc(Cn2c(N)nc3ccccc32)cc1	59.2*	-4.0	1.5	-5.5	-21.4	-8.2
